# From article PMC7641749 (Nucleic Acids Research, 2020)
# B1: Deletion of the N-terminus of DGCR8 (1–275 aa): DGCR8 with deletion of 1–275 aa (protein, UniProt Q8WYQ5 276-773, looked up, fragment)
# chain: DGETSVQPMMTKIKTVLKSRGRPPTEPLPDGWIMTFHNSGVPVYLHRESRVVTWSRPYFLGTGSIRKHDPPLSSIPCLHYKKMKDNEEREQSSDLTPSGDVSPVKPLSRSAELEFPLDEPDSMGADPGPPDEKDPLGAEAAPGALGQVKAKVEVCKDESVDLEEFRSYLEKRFDFEQVTVKKFRTWAERRQFNREMKRKQAESERPILPANQKLITLSVQDAPTKKEFVINPNGKSEVCILHEYMQRVLKVRPVYNFFECENPSEPFGASVTIDGVTYGSGTASSKKLAKNKAARATLEILIPDFVKQTSEEKPKDSEELEYFNHISIEDSRVYELTSKAGLLSPYQILHECLKRNHGMGDTSIKFEVVPGKNQKSEYVMACGKHTVRGWCKNKRVGKQLASQKILQLLHPHVKNWGSLLRMYGRESSKMVKQETSDKSVIELQQYAKKNKPNLHILSKLQEEMKRLAEEREETRKKPKMSIVASAQPGGEPLCTVDV
# B2: DG115–773: 1–114 aa of DGCR8 was deleted (protein)
# chain: LKDVKISVSFTESCRSKDRKVLYTGAERDVRAECGLLLSPVSGDVHACPFGGSVGDGVGIGGESADKKDEENELDQEKRVEYAVLDELEDFTDNLELDEEGAGGFTAKAIVQRDRVDEEALNFPYEDDFDNDVDALLEEGLCAPKKRRTEEKYGGDSDHPSDGETSVQPMMTKIKTVLKSRGRPPTEPLPDGWIMTFHNSGVPVYLHRESRVVTWSRPYFLGTGSIRKHDPPLSSIPCLHYKKMKDNEEREQSSDLTPSGDVSPVKPLSRSAELEFPLDEPDSMGADPGPPDEKDPLGAEAAPGALGQVKAKVEVCKDESVDLEEFRSYLEKRFDFEQVTVKKFRTWAERRQFNREMKRKQAESERPILPANQKLITLSVQDAPTKKEFVINPNGKSEVCILHEYMQRVLKVRPVYNFFECENPSEPFGASVTIDGVTYGSGTASSKKLAKNKAARATLEILIPDFVKQTSEEKPKDSEELEYFNHISIEDSRVYELTSKAGLLSPYQILHECLKRNHGMGDTSIKFEVVPGKNQKSEYVMACGKHTVRGWCKNKRVGKQLASQKILQLLHPHVKNWGSLLRMYGRESSKMVKQETSDKSVIELQQYAKKNKPNLHILSKLQEEMKRLAEEREETRKKPKMSIVASAQPGGEPLCTVDV
# B3: DGΔ96–115: 96–115 aa of DGCR8 was removed (protein)
# chain: METDESPSPLPCGPAGEAVMESRARPFQALPREQSPPPPLQTSSGAEVMDVGSGGDGQSELPAEDPFNFYGASLLSKGSFSKGRLLIDPNCSGHSKDVKISVSFTESCRSKDRKVLYTGAERDVRAECGLLLSPVSGDVHACPFGGSVGDGVGIGGESADKKDEENELDQEKRVEYAVLDELEDFTDNLELDEEGAGGFTAKAIVQRDRVDEEALNFPYEDDFDNDVDALLEEGLCAPKKRRTEEKYGGDSDHPSDGETSVQPMMTKIKTVLKSRGRPPTEPLPDGWIMTFHNSGVPVYLHRESRVVTWSRPYFLGTGSIRKHDPPLSSIPCLHYKKMKDNEEREQSSDLTPSGDVSPVKPLSRSAELEFPLDEPDSMGADPGPPDEKDPLGAEAAPGALGQVKAKVEVCKDESVDLEEFRSYLEKRFDFEQVTVKKFRTWAERRQFNREMKRKQAESERPILPANQKLITLSVQDAPTKKEFVINPNGKSEVCILHEYMQRVLKVRPVYNFFECENPSEPFGASVTIDGVTYGSGTASSKKLAKNKAARATLEILIPDFVKQTSEEKPKDSEELEYFNHISIEDSRVYELTSKAGLLSPYQILHECLKRNHGMGDTSIKFEVVPGKNQKSEYVMACGKHTVRGWCKNKRVGKQLASQKILQLLHPHVKNWGSLLRMYGRESSKMVKQETSDKSVIELQQYAKKNKPNLHILSKLQEEMKRLAEEREETRKKPKMSIVASAQPGGEPLCTVDV
# B4: DG_Ala mut: V105A/F108A/L112A/L114A/L115A (protein)
# chain: METDESPSPLPCGPAGEAVMESRARPFQALPREQSPPPPLQTSSGAEVMDVGSGGDGQSELPAEDPFNFYGASLLSKGSFSKGRLLIDPNCSGHSPRTARHAPAARKASPDAKAAKDVKISVSFTESCRSKDRKVLYTGAERDVRAECGLLLSPVSGDVHACPFGGSVGDGVGIGGESADKKDEENELDQEKRVEYAVLDELEDFTDNLELDEEGAGGFTAKAIVQRDRVDEEALNFPYEDDFDNDVDALLEEGLCAPKKRRTEEKYGGDSDHPSDGETSVQPMMTKIKTVLKSRGRPPTEPLPDGWIMTFHNSGVPVYLHRESRVVTWSRPYFLGTGSIRKHDPPLSSIPCLHYKKMKDNEEREQSSDLTPSGDVSPVKPLSRSAELEFPLDEPDSMGADPGPPDEKDPLGAEAAPGALGQVKAKVEVCKDESVDLEEFRSYLEKRFDFEQVTVKKFRTWAERRQFNREMKRKQAESERPILPANQKLITLSVQDAPTKKEFVINPNGKSEVCILHEYMQRVLKVRPVYNFFECENPSEPFGASVTIDGVTYGSGTASSKKLAKNKAARATLEILIPDFVKQTSEEKPKDSEELEYFNHISIEDSRVYELTSKAGLLSPYQILHECLKRNHGMGDTSIKFEVVPGKNQKSEYVMACGKHTVRGWCKNKRVGKQLASQKILQLLHPHVKNWGSLLRMYGRESSKMVKQETSDKSVIELQQYAKKNKPNLHILSKLQEEMKRLAEEREETRKKPKMSIVASAQPGGEPLCTVDV
# System: ERH
# Test: Co-immunoprecipitation and Western blot of DGCR8 mutants and fragments with ERH
# Type: binding, human
# Settings: co-IP / Western blot, overexpressed DGCR8 mutants, HEK293E, RNase A
# How it was run: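 HEK293E cells at 50% confluence were transfected with 5 μg total of Flag-, HA- or myc-tagged plasmids using branched/linear PEI (1:1) and harvested after 2 days. Anti-Flag, anti-HA or protein G-bound anti-myc beads were incubated with lysate 1–2 h at 4°C, washed three times and eluted in SDS buffer for western blot.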
row,Molecule,interaction with ERH
1,B1,abrogated the interaction
2,B2,could not pull down ERH
3,B3,could not pull down ERH
4,B4,impaired in ERH binding
